ChEMBL document CHEMBL4376860, “Discovery of Novel Dual Poly(ADP-ribose)polymerase and Phosphoinositide 3-Kinase Inhibitors as a Promising Strategy for Cancer Therapy” (J Med Chem, 2020)
Activity calls are given as the source filed them. The calls are words filed in the database; no cut-off is given here.

Experiments:
HCT-116 = assay: cells; conditions: Homo sapiens, HCT-116, 168 h, read-out: pIC50 (converted)
MDA-MB-468 [1] = assay: Induction of apoptosis in human MDA-MB-468 cells assessed as late apoptotic cells at 1 uM measured after 72 hrs in presence of PARP inhibitor olaparib by Annexin V-FITC/propidium iodide staining based flow cytometry (reference value: 0.78%); assay type: functional
MDA-MB-468 [2] = assay: cells; conditions: Homo sapiens, MDA-MB-468, 168 h, read-out: pIC50 (converted)
Jurkat = assay: cells; conditions: Homo sapiens, 168 h, read-out: pIC50 (converted)
MDA-MB-231 = assay: cells; conditions: Homo sapiens, MDA-MB-231, 168 h, read-out: pIC50 (converted)
HCC1937 = assay: cells; conditions: Homo sapiens, HCC1937, 168 h, read-out: pIC50 (converted)
DU-145 = assay: cells; conditions: Homo sapiens, DU-145, 168 h, read-out: pIC50 (converted)
MDA-MB-468 [3] = assay: Induction of DNA damage in human MDA-MB-468 cells at 1 uM measured after 72 hrs in presence of PARP inhibitor olaparib by comet assay; assay type: functional, cell-based
Summary of the method: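 MDA-MB-468 cells treated for 72 h, harvested and run in a neutral comet assay. Ethidium bromide staining after electrophoresis. About 200 cell images per group analysed with CASP. DNA damage scored as tail intensity (percentage DNA in tail) and olive tail moment. Mean ± SD of three independent experiments.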

[4] = biological target: Phosphatidylinositol 4,5-bisphosphate 3-kinase catalytic subunit gamma isoform (Homo sapiens, UniProt P48736); assay: Inhibition of PI3Kgamma (unknown origin) using PIP2 as substrate measured after 1 hr by ADP-glo plus luminescence assay
Chain of Phosphatidylinositol 4,5-bisphosphate 3-kinase catalytic subunit gamma isoform (P48736 whole entry, canonical isoform): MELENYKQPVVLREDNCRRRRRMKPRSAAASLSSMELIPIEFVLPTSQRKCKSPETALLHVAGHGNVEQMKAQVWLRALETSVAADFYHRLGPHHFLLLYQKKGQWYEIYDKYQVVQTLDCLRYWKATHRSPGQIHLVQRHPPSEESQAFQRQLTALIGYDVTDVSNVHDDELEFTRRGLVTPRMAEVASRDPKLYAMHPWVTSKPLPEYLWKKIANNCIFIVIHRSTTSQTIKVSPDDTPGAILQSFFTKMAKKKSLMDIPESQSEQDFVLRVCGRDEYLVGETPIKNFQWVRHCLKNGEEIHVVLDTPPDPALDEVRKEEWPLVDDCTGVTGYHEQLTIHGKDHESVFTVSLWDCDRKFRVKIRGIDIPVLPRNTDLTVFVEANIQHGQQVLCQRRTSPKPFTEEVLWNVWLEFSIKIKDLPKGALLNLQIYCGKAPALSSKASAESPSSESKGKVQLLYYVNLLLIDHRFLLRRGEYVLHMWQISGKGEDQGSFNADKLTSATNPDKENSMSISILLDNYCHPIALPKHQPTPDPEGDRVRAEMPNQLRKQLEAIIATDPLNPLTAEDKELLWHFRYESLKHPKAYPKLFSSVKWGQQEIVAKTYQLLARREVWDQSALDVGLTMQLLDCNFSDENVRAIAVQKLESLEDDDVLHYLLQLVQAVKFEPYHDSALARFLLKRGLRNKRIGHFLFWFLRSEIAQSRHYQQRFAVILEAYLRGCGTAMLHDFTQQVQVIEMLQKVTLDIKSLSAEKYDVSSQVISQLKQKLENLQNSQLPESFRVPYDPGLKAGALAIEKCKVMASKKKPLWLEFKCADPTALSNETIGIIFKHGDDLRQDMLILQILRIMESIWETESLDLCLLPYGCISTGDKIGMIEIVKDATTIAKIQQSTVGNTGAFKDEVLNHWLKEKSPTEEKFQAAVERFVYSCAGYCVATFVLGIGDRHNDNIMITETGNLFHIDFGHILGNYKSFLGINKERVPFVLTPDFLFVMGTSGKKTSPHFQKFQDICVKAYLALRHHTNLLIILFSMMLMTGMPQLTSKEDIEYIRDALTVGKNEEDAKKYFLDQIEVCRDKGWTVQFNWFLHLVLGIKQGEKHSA

Mus musculus [5] = assay: In vivo activation of ETS1 in BALB/c mouse xenografted with human MDA-MB-468 cells assessed as increase in ETS1 phosphorylation at Thr38 residue at 50 mg/kg, ip administered every 2 days for 34 days measured post-last dose by Western blot analysis; assay type: functional, organism-based
Mus musculus [6] = assay: In vivo activation of ERK in BALB/c mouse xenografted with human MDA-MB-468 cells assessed as increase in ERK autophosphorylation at T202 residue at 50 mg/kg, ip administered every 2 days for 34 days measured post-last dose by Western blot analysis; assay type: functional, organism-based
MDA-MB-468 [7] = assay: Activation of ERK in human MDA-MB-468 cells assessed as increase in ERK autophosphorylation at T202 residue at 1 uM measured after 6 to 72 hrs by Western blot analysis; assay type: cell-based
Summary of the method: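 MDA-MB-468 cells seeded in six-well plates, incubated overnight, then treated for 6 h, with 1‰ (v/v) DMSO medium as control. Lysates cleared at 4 °C, protein quantified by BCA, resolved by 8-12% SDS-PAGE and transferred to PVDF. Membranes blocked in 5% BSA/TBST, probed with primary antibodies (pERK-Thr202, total ERK, cleaved PARP, β-actin) and HRP secondary. ECL detection, band densitometry.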

Mus musculus [8] = assay: In vivo inhibition of PI3K in BALB/c mouse xenografted with human MDA-MB-468 cells assessed as reduction in AKT phosphorylation at S473 residue at 50 mg/kg, ip administered every 2 days for 34 days measured post-last dose by Western blot analysis; assay type: functional, organism-based
Mus musculus [9] = assay: In vivo inhibition of PI3K in BALB/c mouse xenografted with human MDA-MB-468 cells assessed as reduction in pS6 phosphorylation at S240 residue at 50 mg/kg, ip administered every 2 days for 34 days measured post-last dose by Western blot analysis; assay type: functional, organism-based
MDA-MB-468 [10] = assay: Inhibition of PI3K in human MDA-MB-468 cells assessed as reduction in pS6 phosphorylation at S240 residue at 1 uM measured after 6 to 72 hrs by Western blot analysis; assay type: cell-based
Summary of the method: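 MDA-MB-468 cells seeded overnight, then exposed for 6 h; control medium contained 1‰ DMSO. Lysates run on 8–12% SDS-PAGE and transferred to PVDF. Blots blocked in 5% BSA/TBST and probed for pAKT-Ser473/total AKT or pS6-Ser240/total S6, with β-actin as loading control. HRP secondary with ECL detection; bands quantified by densitometry. Three independent experiments.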

MDA-MB-468 [11] = assay: Inhibition of PI3K in human MDA-MB-468 cells assessed as increase in gammaH2AX foci formation at 1 uM measured after 72 hrs by DAPI staining based immunofluorescence microscopic analysis; assay type: cell-based
Summary of the method: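 MDA-MB-468 cells on coverslips given drugs for 72 h. Fixed in 3% formaldehyde, permeabilized with 0.1% Triton X-100, blocked in 10% FBS/PBS, then rabbit anti-γH2AX (Ser139) overnight at 4 °C. Secondary antibody and DAPI stain followed. About 200 cells scored for foci; a cell was positive with more than 5 foci. Three independent experiments.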

[12] = Toxicity in BALB/c mouse xenografted with human MDA-MB-468 cells assessed as mortality at 50 mg/kg, ip administered every 2 days for 34 days; assay type: organism-based; conditions: in vivo
Summary of the method: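 Nude mice bearing subcutaneous right-flank MDA-MB-468 tumours (2 × 10^6 exponential-phase cells implanted). Randomised at about 100 mm³ tumour volume; 6 mice per group. Dosed ip every 2 days for 34 days. Vehicle controls received PBS with 5% DMSO. Body weight and tumour size recorded every 2 days; tumour volume calculated as ab²/2 from caliper diameters.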

## Nc1cc(C(F)(F)F)c(-c2cc(N3CCOCC3)nc(N3CCOCC3)n2)cn1 [BUPARLISIB]
HCT-116
  IC50: 1230 nM
MDA-MB-468 [1]
  Activity: 7.84%
MDA-MB-468 [2]
  IC50: 1290 nM
Jurkat
  IC50: 1290 nM
MDA-MB-231
  IC50: 1580 nM
HCC1937
  IC50: 1700 nM
DU-145
  IC50: 1170 nM
MDA-MB-468 [3]
  Activity: Active

## Nc1cc(C(F)(F)F)c(-c2nc3c(c(N4CCOCC4)n2)CCN(C(=O)c2cc(Cc4n[nH]c(=O)c5ccccc45)ccc2F)C3)cn1
[4]
  IC50: 832 nM
Mus musculus [5]
  Activity: Active
Mus musculus [6]
  Activity: Active
MDA-MB-468 [7]
  Activity: Active
Mus musculus [8]
  inhibition: Active
Mus musculus [9]
  inhibition: Active
MDA-MB-468 [10]
  inhibition: Active
MDA-MB-468 [11]
  inhibition: Active
[12]
  Activity: Non-Toxic
